Assay results: article PMC9669183 (British journal of pharmacology, 2022)
Like-named read-outs stand apart in the source and are kept apart here.

Tests used:
[1] = target: T1, α1β2γ2L GABAAR (Rattus norvegicus, UniProt P18508+P62813+P63138, INS375LLRMFSFK); type: cell-based; details: for potentiation of the response to low GABA (% of control): 50 μM α7-PAM, 2-5 μM GABA (PA<0.10), 100% = no effect, mean±SEM; for free energy change (ΔG) towards stabilizing the active state: co-agonist concerted transition model
[2] = target: T1, α1β2γ2L GABAAR; test: Drug combination; type: cell-based; details: for observed PA in the presence of R(+)-etomidate+α7-PAM / predicted PA for R(+)-etomidate+α7-PAM, distinct site model / predicted PA for R(+)-etomidate+α7-PAM, same site model: 50 μM α7-PAM
[3] = target: T2, α1β3γ2L GABAAR (Homo sapiens, UniProt P14867+P18507+P28472); type: binding; details: for direct effect on fluorescence from α1β3γ2L-bound Gzn-OG (orthosteric site): 3-100 μM α7-PAM, no GABA
[4] = target: T1, α1β2γ2L GABAAR; test: Direct activation, two-electrode voltage clamp in Xenopus oocytes; type: cell-based; details: 50 μM α7-PAM; n=5 oocytes/drug; mean±SEM
[5] = target: T1, α1β2γ2L GABAAR; test: Modulation of steady-state response to saturating GABA, Xenopus oocytes; type: cell-based; details: 50 μM α7-PAM; 1 mM GABA
[6] = target: T1, α1β2γ2L GABAAR; test: Potentiation of receptors activated by allosteric agonists; type: cell-based; details: 50 μM α7-PAM; for potentiation of currents elicited by propofol (% of control): 10 μM propofol; for potentiation of the response to phenobarbital (% of control): 1 mM phenobarbital, n=5; for potentiation of the peak response to R(+)-etomidate (% of control): 2-4 μM R(+)-etomidate
[7] = target: α1(Q241L)β2γ2L GABAAR (Rattus norvegicus, UniProt P18508+P62813+P63138, INS375LLRMFSFK/Q268L); test: Potentiation of low GABA response, mutant receptor in oocytes; type: cell-based; details: 50 μM; low GABA PA<0.10; mean±SEM
[8] = target: α1β2(N265M)γ2L GABAAR (Rattus norvegicus, UniProt P18508+P62813+P63138, INS375LLRMFSFK/N289M); test: as above; type: cell-based; details: 50 μM; low GABA PA<0.10; mean±SEM
[9] = target: α1β2(M286W)γ2L GABAAR (Rattus norvegicus, UniProt P18508+P62813+P63138, INS375LLRMFSFK/M310W); test: as above; type: cell-based; details: 50 μM; low GABA PA<0.10; mean±SEM
[10] = target: α1(L232C)β2γ2L GABAAR (Rattus norvegicus, UniProt P18508+P62813+P63138, INS375LLRMFSFK/L258C); test: as above; type: cell-based; details: 50 μM; low GABA PA<0.10; mean±SEM
[11] = target: α1(M236C)β2γ2L GABAAR (Rattus norvegicus, UniProt P18508+P62813+P63138, INS375LLRMFSFK/M262C); test: as above; type: cell-based; details: 50 μM; low GABA PA<0.10; mean±SEM
[12] = target: α1(A291W)β2γ2L GABAAR (Rattus norvegicus, UniProt P18508+P62813+P63138, A317W/INS375LLRMFSFK); test: as above; type: cell-based; details: 50 μM; low GABA PA<0.10; mean±SEM
[13] = target: α1β2γ2L(S280C) GABAAR (Rattus norvegicus, UniProt P18508+P62813+P63138, INS375LLRMFSFK/S318C); test: as above; type: cell-based; details: 50 μM; low GABA PA<0.10; mean±SEM
[14] = target: α1β2γ2L(I242C) GABAAR (Rattus norvegicus, UniProt P18508+P62813+P63138, I280C/INS375LLRMFSFK); test: as above; type: cell-based; details: 50 μM; low GABA PA<0.10; mean±SEM
[15] = target: α1β2γ2L(L246C) GABAAR (Rattus norvegicus, UniProt P18508+P62813+P63138, INS375LLRMFSFK/L284C); test: as above; type: cell-based; details: 50 μM; low GABA PA<0.10; mean±SEM
[16] = target: T2, α1β3γ2L GABAAR; test: Potentiation of low GABA response, oocytes; type: cell-based; details: 50 μM; low GABA PA<0.10; mean±SEM
[17] = target: α1β3(M227C)γ2L GABAAR (Homo sapiens, UniProt P14867+P18507+P28472, M252C); test: Potentiation of low GABA response, mutant receptor in oocytes; type: cell-based; details: 50 μM; low GABA PA<0.10; mean±SEM
[18] = target: α1β3(L231C)γ2L GABAAR (Homo sapiens, UniProt P14867+P18507+P28472, L256C); test: as above; type: cell-based; details: 50 μM; low GABA PA<0.10; mean±SEM
[19] = target: α4β2δ GABAA receptor (Homo sapiens, UniProt O14764+P47870+P48169); test: Effect on α4β2δ receptor during long drug applications, oocytes; type: cell-based
α4β2δ GABAA receptor, sequence (P48169 36-554): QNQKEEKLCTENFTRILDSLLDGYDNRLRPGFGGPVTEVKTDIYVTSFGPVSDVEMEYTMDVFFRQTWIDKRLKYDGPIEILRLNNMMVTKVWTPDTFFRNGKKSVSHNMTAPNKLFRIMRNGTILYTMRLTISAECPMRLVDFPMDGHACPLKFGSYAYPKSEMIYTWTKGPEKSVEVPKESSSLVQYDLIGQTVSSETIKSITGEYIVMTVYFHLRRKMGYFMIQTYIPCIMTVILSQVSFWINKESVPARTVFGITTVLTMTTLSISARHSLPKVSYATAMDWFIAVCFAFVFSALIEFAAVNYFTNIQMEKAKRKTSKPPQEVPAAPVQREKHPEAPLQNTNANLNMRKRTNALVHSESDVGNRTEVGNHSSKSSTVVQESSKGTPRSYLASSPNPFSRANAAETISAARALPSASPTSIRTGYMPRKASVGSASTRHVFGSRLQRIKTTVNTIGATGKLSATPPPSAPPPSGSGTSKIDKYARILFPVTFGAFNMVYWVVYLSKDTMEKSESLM
α4β2δ GABAA receptor, sequence (P47870 25-512 limits assumed): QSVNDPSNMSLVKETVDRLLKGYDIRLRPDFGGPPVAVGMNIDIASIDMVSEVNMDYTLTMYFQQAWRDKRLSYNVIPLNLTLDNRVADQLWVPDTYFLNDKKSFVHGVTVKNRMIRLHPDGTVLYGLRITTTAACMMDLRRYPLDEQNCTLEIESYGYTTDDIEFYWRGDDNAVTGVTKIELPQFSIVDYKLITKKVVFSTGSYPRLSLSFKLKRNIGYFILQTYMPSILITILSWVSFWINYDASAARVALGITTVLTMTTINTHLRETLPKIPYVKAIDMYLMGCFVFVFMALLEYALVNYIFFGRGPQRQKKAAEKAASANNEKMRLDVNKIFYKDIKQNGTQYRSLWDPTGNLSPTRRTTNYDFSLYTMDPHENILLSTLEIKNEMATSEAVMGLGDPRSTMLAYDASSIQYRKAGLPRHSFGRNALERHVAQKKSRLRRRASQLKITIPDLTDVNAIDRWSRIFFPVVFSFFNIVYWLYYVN
α4β2δ GABAA receptor, sequence (O14764 25-452): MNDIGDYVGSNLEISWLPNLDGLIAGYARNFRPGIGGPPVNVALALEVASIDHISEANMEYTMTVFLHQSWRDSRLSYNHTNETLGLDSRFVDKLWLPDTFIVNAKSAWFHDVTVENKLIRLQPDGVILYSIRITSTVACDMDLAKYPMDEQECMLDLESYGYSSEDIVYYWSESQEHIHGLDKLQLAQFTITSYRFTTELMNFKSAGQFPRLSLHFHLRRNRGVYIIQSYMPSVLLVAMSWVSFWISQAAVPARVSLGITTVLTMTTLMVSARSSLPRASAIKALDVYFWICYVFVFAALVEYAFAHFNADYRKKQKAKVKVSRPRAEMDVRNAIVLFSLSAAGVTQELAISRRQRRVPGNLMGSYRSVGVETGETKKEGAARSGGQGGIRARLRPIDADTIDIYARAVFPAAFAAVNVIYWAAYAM
Method in brief: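 Human α4β2δ GABAA receptors were expressed in Xenopus laevis oocytes by injecting 3.5-6 ng total cRNA per oocyte. Oocytes were held 1-2 days in ND96 (pH 7.4) with Na pyruvate and antibiotics. Currents were recorded by two-electrode voltage clamp.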

[20] = tested on: binary αβ GABAA receptors (α1β2, α1β3); test: Potentiation of binary αβ receptors compared with ternary αβγ, oocytes; type: cell-based
[21] = tested on: α4β2 nicotinic receptor; details: at high μM concentrations; ref Arias et al., 2011; Timmermann et al., 2007; cited from earlier work
[22] = tested on: α3β4 nicotinic receptor; details: at high μM concentrations; ref Arias et al., 2011; Timmermann et al., 2007; cited from earlier work
[23] = 0.5 μM GABA+20 μM NS-1738+25 μM PAM-2

| Compound | decrease in GABA Ki between 0 (control) and 100 μM α7-PAM [3] [fold] | direct effect on fluorescence from α1β3γ2L-bound Gzn-OG (orthosteric site) [3] | direct activation: response as % of the peak response to 1 mM GABA+50 μM propofol [4] [%] | potentiation of the response to low GABA (% of control) [1] | free energy change (ΔG) towards stabilizing the active state [1] [kcal/mol] | steady-state response to saturating GABA in presence of α7-PAM (% of control) [5] | observed PA in the presence of R(+)-etomidate+α7-PAM [2] | predicted PA for R(+)-etomidate+α7-PAM, distinct site model [2] | predicted PA for R(+)-etomidate+α7-PAM, same site model [2] | potentiation of currents elicited by propofol (% of control) [6] | potentiation of the response to phenobarbital (% of control) [6] | potentiation of the peak response to R(+)-etomidate (% of control) [6] | Potentiation (% of control), α1(Q241L)β2γ2L [7] | Potentiation (% of control), α1β2(N265M)γ2L [8] | Potentiation (% of control), α1β2(M286W)γ2L [9] | Potentiation (% of control), α1(L232C)β2γ2L [10] | Potentiation (% of control), α1(M236C)β2γ2L [11] | Potentiation (% of control), α1(A291W)β2γ2L [12] | Potentiation (% of control), α1β2γ2L(S280C) [13] | Potentiation (% of control), α1β2γ2L(I242C) [14] | also measured |
| --- | --- | --- | --- | --- | --- | --- | --- | --- | --- | --- | --- | --- | --- | --- | --- | --- | --- | --- | --- | --- | --- |
| NCCCC(=O)O [GABA, γ-aminobutyric acid] |  |  |  |  |  |  |  |  |  |  |  |  |  |  |  |  |  |  |  |  | PA of response to GABA alone ([1]; 2-5 μM GABA (EC6-7)): 0.05-0.06; PA of response to GABA alone ([2]; 0.5 μM GABA, n=5): 0.039±0.013 |
| O=C(Nc1cc(Cl)ccc1O)Nc1cc(C(F)(F)F)ccc1Cl [NS-1738, N-(5-Cl-2-hydroxyphenyl)-N’-[2-Cl-5-(trifluoromethyl)phenyl]-urea] | 25 | do not modify fluorescence | 0.86±0.51 | 383±38 % of control | -1.29 | 44±8 % of control | 0.068±0.022 | 0.253±0.055 | 0.007±0.002 | 145±11 % of control | 431±52 % of control | 125±8 % of control | 491 ± 45% of control | 426 ± 61% of control | 613 ±91% % of control | 357 ± 55% of control | 181 ± 15% % of control | 199 ± 22% % of control | 344 ± 60% of control | 376 ±35% of control | PA of response to GABA+NS-1738 ([2]; 0.5 μM GABA+20 μM NS-1738): 0.153±0.043; PA of response to low GABA+NS-1738 ([2]; 0.1-0.5 μM GABA+10 μM NS-1738, 5 oocytes): 0.084±0.028; Potentiation (% of control), α1β2γ2L(L246C) [15]: 262 ± 25% of control; Potentiation (% of control), α1β3γ2L [16]: 301 ± 12% of control; Potentiation (% of control), α1β3(M227C)γ2L [17]: 322 ± 40% of control; Potentiation (% of control), α1β3(L231C)γ2L [18]: 217 ± 36% of control; effect on the α4β2δ receptor [19]: inhibited; magnitude of potentiation in binary αβ vs ternary αβγ receptors [20]: similar; effect on the heteromeric α4β2 nicotinic receptor [21]: inhibit; effect on the heteromeric α3β4 nicotinic receptor [22]: inhibit |
| Cc1ccc(NC(=O)/C=C/c2ccco2)cc1 [PAM-2, (E)-3-(furan-2-yl)-N-(p-tolyl)-acrylamide] | 3.8 | do not modify fluorescence | 0.70±0.19 | 300 ± 43 % of control | -0.76 | 70±4 % of control | 0.050±0.013 | 0.097±0.030 | 0.008±0.002 | 123±9 % of control | 103±6 % of control | 140±17 % of control | 382 ± 29% of control | 124 ± 6% % of control | 181 ± 12% % of control | 197 ± 8% % of control | 176 ± 11% % of control | 130 ± 7% % of control | 233 ± 16% of control | 189 ± 11% % of control | EC50 [1]: 26 ± 8 µM; Kd [1]: 24.8 ± 10.5 µM; calculated PA for GABA+NS-1738+PAM-2, distinct site model [2, 23]: 0.267±0.065; calculated PA for GABA+NS-1738+PAM-2, same site model [2, 23]: 0.146±0.043; observed PA of response to GABA+NS-1738+PAM-2 [2, 23]: 0.158±0.044; Potentiation (% of control), α1β2γ2L(L246C) [15]: 147 ± 7% % of control; Potentiation (% of control), α1β3γ2L [16]: 176 ± 12% % of control; Potentiation (% of control), α1β3(M227C)γ2L [17]: 163 ± 12% of control; Potentiation (% of control), α1β3(L231C)γ2L [18]: 153 ± 11% of control; effect on the α4β2δ receptor [19]: inhibited; magnitude of potentiation in binary αβ vs ternary αβγ receptors [20]: similar; effect on the heteromeric α4β2 nicotinic receptor [21]: inhibit; effect on the heteromeric α3β4 nicotinic receptor [22]: inhibit |
